For 59 compounds, activity change, negative = cytotoxicity and AC50 results are on record in PubChem BioAssay AID602126 (Broad Institute, 2011).

Activity calls are given as the source filed them.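 Rule for the calls: active = compounds cutting cell ATP light whose fitted AC50 is at most double the top dose tried; inconclusive = flat moderate signal loss, or an unreliable curve fit; inactive = the rest.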 Where only a bound is given, the exact number is not on record here.

Tested on in one assay: not listed separately
In words: cytotoxicity in ldlA[mSR-BI] CHO cells, dose response, cytotoxicity control for SR-BI HDL uptake inhibitor project, cell-based, CellTiter-Glo luminescence, 24 h, dry powder, set 5 (AID 602126). The following applies: ldlA[mSR-BI] CHO cells viability, CellTiter-Glo ATP luminescence, 24 h; at 30 µM (top of the series). An outline of the steps: (§1)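 material = ldlA[mSR-BI] cells | quantity = 4,000 cells per well | times = 24 h compound exposure at 37 °C, then 10 min with detection reagent | signal = luminescence of cellular ATP via CellTiter-Glo luciferase reagent | read-out = IC50 of cell viability from ATP-dependent luminescence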
`C[C@H]1CN([C@@H](C)CO)C(=O)c2cc(NC(=O)Cc3cn(C)c4ccccc34)ccc2O[C@H]1CN(C)S(=O)(=O)c1ccc(F)cc1`: the activity change, negative = cytotoxicity was -19.8% (inactive).

Staying with this assay, now noted: ldlA[mSR-BI] CHO cells viability, CellTiter-Glo ATP luminescence, 24 h; at 35 µM (top of the series).
Take `Cc1ccc(-c2nnn(CC(=O)N(C3CCCCC3)C(C)C(=O)NC3CCCC3)n2)cc1` (stereo not given): the activity change, negative = cytotoxicity is -2.67% (inactive).

For the compound `CC(C(=O)NC1CCCC1)N(C(=O)Cn1nnc(-c2ccccc2F)n1)C1CCCCC1` (stereo not given), the activity change, negative = cytotoxicity is -27.4% (inactive).

Turning to `CC(C)(C)OC(=O)N1CCc2cc(-c3noc(NC(=O)c4ccco4)n3)ccc21`, the activity change, negative = cytotoxicity was -3.91% (inactive).

Regarding `C[C@H](CO)N1C[C@H](C)[C@H](CN(C)S(=O)(=O)c2ccc(Cl)cc2)Oc2ccc(NC(=O)Cc3cn(C)c4ccccc34)cc2C1=O`, the activity change, negative = cytotoxicity was -19.4% (inactive).

As to `CCC(=O)N1CCc2cc(-c3cnc(NC(C)=O)[nH]3)ccc21`, the activity change, negative = cytotoxicity was -35.4% (inactive).

Turning to `CCC(=O)N1CCc2cc(-c3csc(/N=C(/OC)c4cc(OC)cc(OC)c4)n3)ccc21`, the activity change, negative = cytotoxicity is -10.7% (inactive).

In the case of `CC(C)OCCCNC(=O)c1ccc(C2SCC(=O)N2Cc2ccco2)cc1` (stereo not given), the activity change, negative = cytotoxicity is -15.7% (inactive).

For `CC(C(=O)NC1CCCC1)N(C(=O)Cn1nnc(-c2ccc3c(c2)OCO3)n1)C1CCOCC1` (stereo not given), the activity change, negative = cytotoxicity was -7.76% (inactive).

In the case of `CC(OC(=O)c1cccc(NS(C)(=O)=O)c1)C(=O)Nc1ccc(N2CCOCC2)cc1` (stereo not given), the activity change, negative = cytotoxicity was -6.16% (inactive).

On to `C[C@H]1CN([C@@H](C)CO)C(=O)c2cccc(NC(=O)Nc3ccccc3)c2O[C@@H]1CN(C)S(C)(=O)=O`, for which the activity change, negative = cytotoxicity was 1.04% (inactive).

Turning to `CCC(=O)Nc1ccc(-c2csc(NC(=O)c3ccco3)n2)cc1`, the activity change, negative = cytotoxicity is -1.37% (inactive).

`Cc1cc(C)c2c(c1)NC(c1cc3c(cc1Br)OCO3)C1CC=CC21` (stereo not given): the activity change, negative = cytotoxicity is -26.7% (inactive).

As to `CC(C(=O)NC1CCCC1)N(C(=O)Cn1nnc(-c2ccccc2Cl)n1)C1CCCCC1` (stereo not given), the activity change, negative = cytotoxicity was -11.7% (inactive).

As to `CCCn1ccc2cc(-c3csc(NC(=O)c4ccco4)n3)ccc21`, the activity change, negative = cytotoxicity is -34.1% (inactive).

Consider `C[C@H]1CN([C@@H](C)CO)C(=O)c2cccc(NC(=O)Nc3ccccc3)c2O[C@@H]1CN(C)Cc1ccc(C(F)(F)F)cc1`, for which the activity change, negative = cytotoxicity is -30.4% (inactive).

For the compound `C[C@H]1CN([C@@H](C)CO)C(=O)c2cccc(NS(C)(=O)=O)c2O[C@@H]1CN(C)Cc1ccc(Cl)c(Cl)c1`, the activity change, negative = cytotoxicity was -10.3% (inactive).

Take `COc1ccc(-c2nnn(CC(=O)N(C3CCCCC3)C(C)C(=O)NC(C)C)n2)cc1OC` (stereo not given): the activity change, negative = cytotoxicity is -0.753% (inactive).

As for `C[C@H](CO)N1C[C@H](C)[C@H](CN(C)S(=O)(=O)c2ccc(F)cc2)Oc2ccc(NS(C)(=O)=O)cc2C1=O`, the activity change, negative = cytotoxicity was 11.2% (inactive).

Turning to `COc1ccc(-c2nnn(CC(=O)N(C3CCCCC3)C(C)C(=O)NC(C)(C)C)n2)cc1OC` (stereo not given), the activity change, negative = cytotoxicity was -2.38% (inactive).

Turning to `C[C@H](CO)N1C[C@H](C)[C@@H](CN(C)S(=O)(=O)c2ccc(F)cc2)Oc2ccc(NC(=O)Cc3cn(C)c4ccccc34)cc2C1=O`, the activity change, negative = cytotoxicity was -14% (inactive).

On to `COc1ccc(-c2nnn(CC(=O)N(C3CCCCC3)C(C)C(=O)NC3CC3)n2)cc1OC` (stereo not given), for which the activity change, negative = cytotoxicity is -10.4% (inactive).

Take `COC(=O)N1CCc2cc(-c3csc(NC(=O)c4ccco4)n3)ccc21`: the activity change, negative = cytotoxicity is -18.6% (inactive).

For the compound `C[C@H]1CN([C@@H](C)CO)C(=O)c2cccc(NC(=O)Nc3ccccc3)c2O[C@@H]1CN(C)Cc1ccc(Cl)c(Cl)c1`, the activity change, negative = cytotoxicity was -98.2% (inactive).

Consider `CCC(=O)N1CCc2cc(-c3coc(N)n3)ccc21`, for which the activity change, negative = cytotoxicity was 3.91% (inactive).

On to `C[C@@H]1CN([C@H](C)CO)C(=O)Cc2cc(NC(=O)Cc3cn(C)c4ccccc34)ccc2O[C@H]1CN(C)S(=O)(=O)c1ccc(F)cc1`, for which the activity change, negative = cytotoxicity was -14% (inactive).

For the compound `C[C@H]1CN([C@@H](C)CO)C(=O)c2cccc(NC(=O)Nc3ccccc3)c2O[C@@H]1CN(C)C`, the activity change, negative = cytotoxicity was -7.64% (inactive).

For `O=C(Nc1nc(-c2ccc3c(c2)CCN3C(=O)C2CC2)cs1)c1ccco1`, the activity change, negative = cytotoxicity is -26.1% (inactive).

With `C[C@@H]1CN([C@H](C)CO)C(=O)c2cc(NC(=O)Cc3cn(C)c4ccccc34)ccc2O[C@H]1CN(C)S(=O)(=O)c1ccc(Cl)cc1`, the activity change, negative = cytotoxicity is -18.6% (inactive).

`C[C@H](CO)N1C[C@H](C)[C@H](CN(C)S(=O)(=O)c2ccc(F)cc2)Oc2ccc(NC(=O)Cc3ccccc3)cc2C1=O`: the activity change, negative = cytotoxicity was -6.53% (inactive).

Turning to `C[C@@H]1CN([C@H](C)CO)C(=O)c2cc(NC(=O)Cc3cn(C)c4ccccc34)ccc2O[C@H]1CN(C)S(C)(=O)=O`, the activity change, negative = cytotoxicity was -4.54% (inactive).

Turning to `COc1ccccc1-c1nnn(CC(=O)N(C2CCCCC2)C(C)C(=O)NC2CCCC2)n1` (stereo not given), the activity change, negative = cytotoxicity was 1.77% (inactive).

Turning to `C[C@@H]1CN([C@@H](C)CO)C(=O)c2cc(NC(=O)Cc3cn(C)c4ccccc34)ccc2O[C@H]1CN(C)S(=O)(=O)c1ccc(Cl)cc1`, the activity change, negative = cytotoxicity is -7.85% (inactive).

As to `CCC(=O)N1CCc2cc(-c3csc(NC(=O)C4CCCC4)n3)ccc21`, the activity change, negative = cytotoxicity was 0.408% (inactive).

`COc1ccc(-c2nnn(CC(=O)N(C3CCCCC3)C(C)C(=O)NC3CCCC3)n2)cc1OC` (stereo not given): the activity change, negative = cytotoxicity is -8.68% (inactive).

Consider `COc1ccc(-c2nnn(CC(=O)N(C)C(C)C(=O)NC3CCCC3)n2)cc1OC` (stereo not given), for which the activity change, negative = cytotoxicity is -6.96% (inactive).

In the case of `C[C@@H]1CN([C@H](C)CO)C(=O)c2cc(NC(=O)Cc3cn(C)c4ccccc34)ccc2O[C@H]1CN(C)S(=O)(=O)c1ccc(F)cc1`, the activity change, negative = cytotoxicity was -29.1% (inactive).

As for `CCC(=O)N1CCc2cc(-c3coc(NC(=O)c4ccco4)n3)ccc21`, the activity change, negative = cytotoxicity is -8.19% (inactive).

For the compound `O=C(Nc1ccc(-c2nc3cc(NC(=O)c4ccc(NC(=O)c5cccc6ccccc56)cc4)ccc3[nH]2)cc1)c1ccc(NC(=O)c2cccc3ccccc23)cc1`, the activity change, negative = cytotoxicity is -8.2% (inactive).

Consider `Cc1cc(C(=O)C(C)OC(=O)C2=NNC(=O)CC2)c(C)n1-c1ccc(OC(F)F)cc1` (stereo not given), for which the activity change, negative = cytotoxicity is -26.5% (inactive).

As to `CCOC(=O)Nc1cccc(NC(=O)c2cc(OC)cc(OC)c2)c1`, the activity change, negative = cytotoxicity is -19.4% (inactive).

Regarding `CCC(=O)N1CCc2cc(-c3cnc(NC(=O)c4ccco4)[nH]3)ccc21`, the activity change, negative = cytotoxicity was 2.33% (inactive).

For `CCC(=O)N1CCc2cc(-c3csc(NC(=O)c4ccno4)n3)ccc21`, the activity change, negative = cytotoxicity is 0.915% (inactive).

Consider `COc1ccc(-c2nnn(CC(=O)N(C3CC3)C(C)C(=O)NC3CCCC3)n2)cc1OC` (stereo not given), for which the activity change, negative = cytotoxicity was -16% (inactive).

`CCC(=O)N1CCc2cc(-c3csc(NC(=O)c4cc5cccnc5o4)n3)ccc21`: the activity change, negative = cytotoxicity was -0.539% (inactive).

Take `Nc1ccc(C(=O)Nc2ccc(-c3nc4ccc(NC(=O)c5ccc(N)cc5)cc4[nH]3)cc2)cc1`: the activity change, negative = cytotoxicity is -13.9% (inactive).

On to `CCC(=O)N1CCc2cc(-c3csc(NC(=O)c4cocn4)n3)ccc21`, for which the activity change, negative = cytotoxicity was -6.6% (inactive).

In the case of `CNC[C@@H]1Oc2ccc(NC(=O)Cc3cn(C)c4ccccc34)cc2C(=O)N([C@H](C)CO)C[C@H]1C`, the activity change, negative = cytotoxicity is 2.26% (inactive).

Turning to `C[C@@H]1CN([C@@H](C)CO)C(=O)c2cc(NC(=O)Cc3cn(C)c4ccccc34)ccc2O[C@H]1CN(C)S(=O)(=O)c1ccc(F)cc1`, the activity change, negative = cytotoxicity was -9.34% (inactive).

As to `C[C@@H]1CN([C@H](C)CO)C(=O)c2cc(NC(=O)Cc3cn(C)c4ccccc34)ccc2O[C@H]1CN(C)C(=O)Nc1ccc(F)cc1`, the activity change, negative = cytotoxicity is -8.77% (inactive).

On to `CC(C)(C)NC(=O)N1CCN(c2ncccc2C(F)(F)F)CC1`, for which the activity change, negative = cytotoxicity is -9.57% (inactive).

For the compound `O=C(Nc1ccc(-c2nc3ccc(NC(=O)c4ccccc4[N+](=O)[O-])cc3[nH]2)cc1)c1ccccc1[N+](=O)[O-]`, the activity change, negative = cytotoxicity was -15.1% (inactive).

For `Cc1ccc(-c2nnc(N3CCC(C)CC3)c3ccccc23)cc1C`, the activity change, negative = cytotoxicity is -8.22% (inactive).

`CC(C(=O)NC1CCCC1)N(C(=O)Cn1nnc(-c2ccc(F)cc2)n1)C1CCCCC1` (stereo not given): the activity change, negative = cytotoxicity is -24.9% (inactive).

Consider `C[C@H]1CN([C@@H](C)CO)C(=O)c2cc(NC(=O)Cc3cn(C)c4ccccc34)ccc2O[C@@H]1CN(C)S(=O)(=O)c1ccc(F)cc1`, for which the activity change, negative = cytotoxicity is -15.6% (inactive).

With `COc1cccc(-c2nnn(CC(=O)N(C3CCCCC3)C(C)C(=O)NC3CCCC3)n2)c1` (stereo not given), the activity change, negative = cytotoxicity was -12.4% (inactive).

Take `CCC(=O)N1CCc2cc(-c3csc(NC(=O)c4ccc(F)c(OC)c4)n3)ccc21`: the activity change, negative = cytotoxicity was -10.7% (inactive).

With `C[C@H](CO)N1C[C@H](C)[C@H](CN(C)S(=O)(=O)c2ccc(F)cc2)Oc2ccc(NC(=O)CCC(F)(F)F)cc2C1=O`, the activity change, negative = cytotoxicity is -2.53% (inactive).

For a further assay, the system named is ldlA[mSR-BI] CHO cells viability, CellTiter-Glo ATP luminescence, 24 h. The description is as above.
Conditions: not given
The essentials: as §1
By AC50 is commonly meant the concentration giving half of the maximal activity seen. As for `C[C@@H]1CN([C@H](C)CO)C(=O)c2cc(NC(=O)Cc3cn(C)c4ccccc34)ccc2O[C@H]1CN(C)S(=O)(=O)c1ccc(Cl)cc1`, the AC50 was > 70 µM (inactive).

Consider `COc1cc(OC)cc(C(=O)Nc2nc(-c3ccc4c(c3)CCN4C(=O)OC(C)(C)C)cs2)c1`, for which the AC50 is > 70 µM (inactive).
